Our source for the IC50, inhibition and Activity values is ChEMBL document CHEMBL4706575, “Nonpeptidic quinazolinone derivatives as dual nucleotide-binding oligomerization domain-like receptor 1/2 antagonists for adjuvant cancer chemotherapy” (Eur J Med Chem, 2020).

Each structure is given as a SMILES string. pIC50: −log10 of the molar value. Activity calls are given as the source filed them. No cut-off for these calls is given here.

The target of data set [1] is T1, Nucleotide-binding oligomerization domain-containing protein 2 (Homo sapiens, UniProt Q9HC29). Description: Antagonist activity at NOD2 in HEK-Blue hNOD2 cells assessed as inhibition of MDP-induced NFkappaB activation-mediated SEAP release preincubated for 3 hrs followed by MDP addition and measured after 20 hrs by spectrophotometric method. The data set is classed as cell-based. A digest of the protocol: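 HEK-Blue hNOD2 cells preincubated 3 h with a range of concentrations, then MDP 100 ng/mL for 20 h. SEAP quantified. SRB assay run to exclude cytotoxicity. IC50 by nonlinear semi-logarithmic fit, mean ± SD, n = 3.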
T1 sequence (Q9HC29 whole entry, the tested form may be a part): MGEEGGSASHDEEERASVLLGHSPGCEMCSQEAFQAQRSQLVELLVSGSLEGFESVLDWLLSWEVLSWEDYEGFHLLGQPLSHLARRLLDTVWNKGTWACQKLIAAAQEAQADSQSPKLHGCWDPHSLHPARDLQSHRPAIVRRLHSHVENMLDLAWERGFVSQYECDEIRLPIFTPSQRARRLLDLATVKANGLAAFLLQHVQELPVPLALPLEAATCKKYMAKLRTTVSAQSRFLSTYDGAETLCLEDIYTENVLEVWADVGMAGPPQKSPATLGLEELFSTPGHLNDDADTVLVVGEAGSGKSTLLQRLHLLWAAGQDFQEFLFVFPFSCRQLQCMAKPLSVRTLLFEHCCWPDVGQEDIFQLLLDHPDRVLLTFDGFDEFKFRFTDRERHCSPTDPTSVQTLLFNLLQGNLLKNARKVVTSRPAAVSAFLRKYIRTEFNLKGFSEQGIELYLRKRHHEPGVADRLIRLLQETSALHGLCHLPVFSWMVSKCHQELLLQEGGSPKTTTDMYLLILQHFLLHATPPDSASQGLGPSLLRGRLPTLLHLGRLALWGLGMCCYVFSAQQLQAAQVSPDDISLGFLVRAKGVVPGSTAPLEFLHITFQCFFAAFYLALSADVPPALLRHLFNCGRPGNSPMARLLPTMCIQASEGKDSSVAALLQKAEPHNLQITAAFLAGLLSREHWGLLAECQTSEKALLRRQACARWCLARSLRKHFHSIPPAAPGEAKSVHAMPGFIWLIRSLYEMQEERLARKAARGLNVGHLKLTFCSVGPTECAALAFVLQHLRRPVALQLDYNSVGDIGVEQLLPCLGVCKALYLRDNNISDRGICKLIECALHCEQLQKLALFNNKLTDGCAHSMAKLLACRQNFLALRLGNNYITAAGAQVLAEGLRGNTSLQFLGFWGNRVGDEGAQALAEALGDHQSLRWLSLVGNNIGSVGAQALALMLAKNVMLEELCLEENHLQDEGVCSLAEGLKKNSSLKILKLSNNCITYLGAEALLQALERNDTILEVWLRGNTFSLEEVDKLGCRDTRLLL

In data set [2] the target is T2, Nucleotide-binding oligomerization domain-containing protein 1 (Homo sapiens) (UniProt Q9Y239).
T2 sequence (whole entry): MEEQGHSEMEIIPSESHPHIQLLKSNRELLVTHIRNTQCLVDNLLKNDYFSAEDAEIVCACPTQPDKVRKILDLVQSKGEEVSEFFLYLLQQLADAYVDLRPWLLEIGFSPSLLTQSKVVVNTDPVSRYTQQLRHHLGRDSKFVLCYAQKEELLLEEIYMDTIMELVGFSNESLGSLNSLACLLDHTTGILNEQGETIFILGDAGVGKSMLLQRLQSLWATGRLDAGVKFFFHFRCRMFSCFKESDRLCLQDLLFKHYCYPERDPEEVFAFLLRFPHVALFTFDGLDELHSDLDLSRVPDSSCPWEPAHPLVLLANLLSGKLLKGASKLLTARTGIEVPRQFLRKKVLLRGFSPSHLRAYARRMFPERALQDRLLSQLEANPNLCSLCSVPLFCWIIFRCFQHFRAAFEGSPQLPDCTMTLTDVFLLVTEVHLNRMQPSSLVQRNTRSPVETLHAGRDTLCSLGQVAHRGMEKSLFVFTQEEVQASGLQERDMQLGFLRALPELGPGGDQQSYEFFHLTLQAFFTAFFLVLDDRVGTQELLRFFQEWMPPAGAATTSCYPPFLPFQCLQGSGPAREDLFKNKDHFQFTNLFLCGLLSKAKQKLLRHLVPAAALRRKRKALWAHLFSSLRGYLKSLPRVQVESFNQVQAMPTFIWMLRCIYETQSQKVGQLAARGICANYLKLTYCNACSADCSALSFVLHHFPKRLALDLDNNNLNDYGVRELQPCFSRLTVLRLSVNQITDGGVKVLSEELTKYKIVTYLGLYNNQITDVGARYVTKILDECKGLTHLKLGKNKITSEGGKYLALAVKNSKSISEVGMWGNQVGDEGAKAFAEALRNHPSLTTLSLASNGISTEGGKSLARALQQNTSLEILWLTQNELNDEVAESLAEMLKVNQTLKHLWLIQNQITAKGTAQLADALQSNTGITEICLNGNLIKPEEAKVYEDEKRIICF
Description: Antagonist activity at NOD1 in human THP-1 cells assessed as inhibition of C12-iE-DAP-induced increase in RIP2 phosphorylation at 1 to 10 uM preincubated for 1 hr followed by C12-iE-DAP addition and measured after 30 mins by Western blot analysis. In kind it is cell-based. The following applies: filed as antagonist, dose 1-10 µM, time 1.5 hrs. A digest of the protocol:
(§1)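 Serum-starved THP-1 cells pretreated with compound (1.0 or 10 µM) or without for 1 h. Then C12-iE-DAP 500 ng/mL (NOD1) or MDP (NOD2) for 30 min. Lysed in cold whole-cell buffer. Western blot for IκBα and for total and phospho RIP2, IKKα/β, p65, JNK, p38 and ERK1/2. β-actin as loading control.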

For data set [3], the target named is T2, Nucleotide-binding oligomerization domain-containing protein 1 (Homo sapiens). Kind of data set: Antagonist activity at NOD1 in human THP-1 cells assessed as inhibition of C12-iE-DAP-induced increase in IKKalpha/beta phosphorylation at 1 to 10 uM preincubated for 1 hr followed by C12-iE-DAP addition and measured after 30 mins by Western blot analysis. In kind it is cell-based. The following applies: filed as antagonist, dose 1-10 µM, time 1.5 hrs. A digest of the protocol:
as §1

For data set [4] the target is unchanged. Kind of data set: Antagonist activity at NOD1 in human THP-1 cells assessed as inhibition of C12-iE-DAP-induced increase in JNK phosphorylation at 1 to 10 uM preincubated for 1 hr followed by C12-iE-DAP addition and measured after 30 mins by Western blot analysis. In kind it is cell-based. Conditions: filed as antagonist, dose 1-10 µM, time 1.5 hrs. A digest of the protocol:
as §1

Data set [5] has the same target. Kind of data set: Antagonist activity at NOD1 in human THP-1 cells assessed as inhibition of C12-iE-DAP-induced IkappaBalpha degradation at 1 to 10 uM preincubated for 1 hr followed by C12-iE-DAP addition and measured after 30 mins by Western blot analysis. The data set is classed as cell-based. Conditions: filed as antagonist, dose 1-10 µM, time 1.5 hrs. A digest of the protocol:
as §1

The target of data set [6] is T1, Nucleotide-binding oligomerization domain-containing protein 2. Kind of data set: Antagonist activity at NOD2 in human THP-1 cells assessed as inhibition of MDP-induced increase in RIP2 phosphorylation preincubated for 1 hr followed by MDP addition and measured after 30 mins by Western blot analysis. Conditions: filed as antagonist, dose 1-10 µM, time 1.5 hrs. In kind it is cell-based. A digest of the protocol:
as §1

The target in data set [7] is T2, Nucleotide-binding oligomerization domain-containing protein 1 (Homo sapiens). Description: Antagonist activity at NOD1 in human THP-1 cells assessed as inhibition of C12-iE-DAP-induced IL6 mRNA expression preincubated for 1 hr followed by C12-iE-DAP addition and measured after 90 mins by qRT-PCR analysis. Conditions: filed as antagonist, dose 1-10 µM, time 150.0 min. In kind it is cell-based. A digest of the protocol:
(§2)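 THP-1 cells in RPMI-1640 with 10% FBS, treated with compound (1.0 or 10 µM) or vehicle for 1 h. Then stimulated 90 min with C12-iE-DAP 500 ng/mL (NOD1) or MDP (NOD2). IL-6, TNF-α and IL-8 mRNA measured by qRT-PCR. Mean ± SD, n = 6, two-tailed t-test.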

Data set [8] has the same target. Description: Antagonist activity at NOD1 in human THP-1 cells assessed as inhibition of C12-iE-DAP-induced IL8 mRNA expression preincubated for 1 hr followed by C12-iE-DAP addition and measured after 90 mins by qRT-PCR analysis. In kind it is cell-based. Conditions: filed as antagonist, dose 1-10 µM, time 150.0 min. A digest of the protocol:
as §2

In data set [9] the target is T1, Nucleotide-binding oligomerization domain-containing protein 2. Description: Antagonist activity at NOD2 in human THP-1 cells assessed as inhibition of MDP-induced TNFalpha mRNA expression preincubated for 1 hr followed by MDP addition and measured after 90 mins by qRT-PCR analysis. The data set is classed as cell-based. The following applies: filed as antagonist, dose 1-10 µM, time 150.0 min. A digest of the protocol:
as §2

Data set [10] in a line: Toxicity in mouse B16-F10 cells implanted C57BL/6 mouse assessed as change in body weight at 50 mg/kg, iv administered every other day for 15 days. The data set is classed as organism-based. The following applies: in vivo, 360 h, time 15 day.

With `O=C(NCCCOc1ccc(C(F)(F)F)cc1)c1cc2ncn(CC(=O)N3CCCC(F)(F)C3)c(=O)c2cc1-c1cccc(Cl)c1`, the negative-log IC50 (pIC50) in data set [1] was 6.11. For the same molecule, the inhibition entry in [1] (filed as antagonist, time 23.0 hrs) is “Dose-dependent effect”; in [6], “Dose-dependent effect”; in data set [7], “Dose-dependent effect”; in [8], “Dose-dependent effect”; in [9] it was “Dose-dependent effect”. Also, the inhibition result in [2], in data set [3], in data set [4] and in data set [5] was “Active” in each case. Besides, the Activity entry in data set [10] was “Non-Toxic”.
